From ChEMBL document CHEMBL4219038, “1-Thiazol-2-yl-N-3-methyl-1H-pyrozole-5-carboxylic acid derivatives as antitumor agents” (Bioorg Med Chem Lett, 2017)
Calls of active or inactive are those of the source. No cut-off for these calls is given here.

Legend:
NCI-H460 = experiment: Antiproliferative activity against human NCI-H460 cells; format: functional, cell-based
BJAB [1] = experiment: Antiproliferative activity against human BJAB cells after 4 days; format: functional, cell-based; settings: Homo sapiens, BJAB, 96 h; read-out: EC50
[2] = Protein binding in mouse plasma; format: ADME, cell-free; settings: read-out: PPB (converted)
Mus musculus [3] = experiment: Ratio of Cmax in mouse at 2.5 mg/kg, po to Cmax in mouse at 100 mg/kg, po; format: ADME, organism-based; settings: in vivo
HCT-116 = experiment: Cell cycle arrest in human HCT116 cells assessed as reduction in cell levels at S-phase at 0.001 to 10 uM after 24 hrs EdU-staining based high content imaging analysis; format: functional
In short: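 HCT-116 cells plated on poly-lysine-coated plates overnight, then treated 24 h with compound (DMSO stock diluted into McCoy's medium with 10% FBS). EdU labelling of newly synthesized DNA, 4% formaldehyde fixation, then high-content imaging in three fluorescent channels for total cell count, DNA content and S-phase cells. Means of three biological replicates, SEM.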

[4] = Dose normalized Cmax in J:Nu mouse plasma at 60 mg/kg, po qd for 7 days followed by 120 mg/kg, po qd for 5 days from day 8 to 13; format: ADME, organism-based; settings: in vivo
In short: (§1)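 J:Nu female mice, N = 4 per group, dosed orally once daily at 10, 30 or 60 mpk in 5% NMP, 10% PEG-400, 15% Solutol, 70% D5W. The 30 and 60 mpk groups were raised to 90 and 120 mpk from day 8 to 13.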

[5] = Plasma concentration (7 hrs) in J:Nu mouse at 10 mg/kg, po qd for 7 days measured on day 1; format: ADME, organism-based
In short: (§2)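 J:Nu female mice, N = 4 per group, dosed orally once daily at 10, 30 or 60 mg/kg in 5% NMP, 10% PEG-400, 15% Solutol, 70% D5W. Blood was sampled every other day, alternating Cmax and predose draws. Plasma concentration was taken 7 h after dosing.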

[6] = AUC (0 to infinity) in po dosed mouse; format: ADME, organism-based; parameters: route oral, time infinity; settings: in vivo
[7] = Cmax in J:Nu mouse plasma at 10 mg/kg, po qd for 7 days; format: ADME, organism-based; parameters: dose 10 mg/kg, route oral; in short: as §1
[8] = Kinetic solubility of the compound in PBS buffer at pH 7.4 in presence of 10% FBS; format: physicochemical; settings: PBS buffer with 10% FBS, read-out: Kinetic_solubility
BJAB [9] = experiment: Induction of apoptosis in human BJAB cells by high content cell imaging studies; format: functional, cell-based
[10] = Plasma concentration (7 hrs) in J:Nu mouse at 60 mg/kg, po qd for 7 days measured on day 1; format: ADME, organism-based; in short: as §2
[11] = AUC (0 to infinity) in iv dosed mouse; format: ADME, organism-based; parameters: time infinity, route intravenous; settings: in vivo
[12] = Toxicity in J:Nu mouse assessed as maximum tolerated dose at 10 to 120 mg/kg, po qd for 13 days; format: organism-based; settings: in vivo
[13] = Tmax in po dosed mouse; format: ADME, organism-based; settings: in vivo
[14] = Cmax in mouse at 10 mg/kg; format: ADME, organism-based; parameters: dose 10 mg/kg; settings: in vivo
Mus musculus [15] = experiment: Toxicity in J:Nu mouse assessed as changes in organ weight at 30 mg/kg, po qd for 7 days followed by 90 mg/kg, po qd for 5 days from day 8 to 13 measured 48 hrs after post last dose by pathology analysis; format: organism-based; settings: in vivo
In short: (§3)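 In J:Nu female mice (N = 4 per group), dosing was oral once daily at 30 or 60 mg/kg in 5% NMP/10% PEG-400/15% Solutol/70% D5W for 7 days. Doses were then raised to 90 or 120 mg/kg respectively on days 8–13. Clinical signs and body weights were recorded daily. Gross pathology, with spleen and liver weights, was done 48 h after the last dose.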

Mus musculus [16] = experiment: Toxicity in J:Nu mouse assessed as organ damage at 60 mg/kg, po qd for 7 days followed by 120 mg/kg, po qd for 5 days from day 8 to 13 measured 48 hrs after post last dose by pathology analysis; format: organism-based; settings: in vivo; in short: as §3
Mus musculus [17] = experiment: Toxicity in J:Nu mouse assessed as induction of changes in critical clinical parameters at 60 mg/kg, po qd for 7 days followed by 120 mg/kg, po qd for 5 days from day 8 to 13; format: organism-based; settings: in vivo; in short: as §3
SU-DHL10 = experiment: Antiproliferative activity against human SU-DHL10 cells; format: functional, cell-based
Mus musculus [18] = experiment: Ratio of AUC (0 to infinity) in mouse at 2.5 mg/kg, po to Cmax in mouse at 100 mg/kg, po; format: ADME, organism-based; settings: in vivo
[19] = Half life in iv dosed mouse; format: ADME, organism-based; settings: in vivo
[20] = Dose normalized AUC (0 to infinity) in J:Nu mouse plasma at 30 mg/kg, po qd for 7 days followed by 90 mg/kg, po qd for 5 days from day 8 to 13; format: ADME, organism-based; settings: in vivo; in short: as §1
[21] = AUC (0 to infinity) in J:Nu mouse plasma at 30 mg/kg, po qd for 7 days followed by 90 mg/kg, po qd for 5 days from day 8 to 13; format: ADME, organism-based; parameters: dose 30 mg/kg, route oral, time infinity; in short: as §1
[22] = Cmax in po dosed mouse; format: ADME, organism-based; parameters: route oral; settings: in vivo

In the case of Cc1nn(-c2nc(-c3ccc(Cl)c(Cl)c3)c(SC(C)C)s2)c(C(=O)O)c1-c1cc(Cl)cc(Cl)c1, the IC50 (NCI-H460) is reported as 330 nM, the EC50 (BJAB [1]) is reported as 554 nM and the fraction unbound [2] is reported as 0.008. The Ratio (Mus musculus [3]) was 0.9, the Activity (HCT-116) was “Active” and the Cmax/dose [4] was 1066.5 ng/mL. The concentration at 7 h [5] was 19700 ng/mL, the AUC(0-inf) [6] was 25.8 µg·h/mL and the Cmax [7] was 29000 ng/mL. For the same compound, the solubility kinetic [8] was > 200 µM, the Activity (BJAB [9]) was “Active” and the concentration at 7 h [10] was 88800 ng/mL. It also gave an AUC(0-inf) [11] of 10.7 µg·h/mL, an MTD at 312 h [12] of 90 mg/kg and a Tmax [13] of 5 h. The Cmax [14] was 15700 ng/mL, the Activity (Mus musculus [15]) was “Non-Toxic” and the Activity (Mus musculus [16]) was “Non-Toxic”. For the same compound, the Activity (Mus musculus [17]) was “Non-Toxic”, the IC50 (SU-DHL10) was 430 nM and the Ratio (Mus musculus [18]) was 1.4. For the same compound, the half-life [19] was 8 h, the AUC/dose [20] was 16500 ng·kg·h/mL/mg and the AUC(0-inf) [21] was 1490 µg·h/mL. For the same compound, the Cmax [22] was 1320 ng/mL.
